The values that follow come from PMC6901019 (Antiviral research, 2019).

One data set concerns HIV-1. The conditions noted are these: cited from earlier work.
The target of the next data set is HIV-1 CA CTD (Human immunodeficiency virus type 1 group M subtype B, UniProt P12493). In words: HTRF-based CAI binding competition assay. The conditions noted are these: for inhibition at 50 µM: read-out: inhibition of CA CTD-CAI HTRF signal. For orientation: TR-FRET usually uses a lanthanide donor and a delayed reading to cut background.
A further data set relates to C8166 cells. The data set is described as follows: MTT cytotoxicity assay. Type of data set: cell-based, Human. The conditions noted are these: 3 days. The method in brief: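 C8166 T cells were maintained in RPMI 1640 with 10% FBS, penicillin and streptomycin. They were seeded at 4×10^4/well with serially diluted test compound and kept at 37°C, 5% CO2. Viability was measured by MTT after 3 days, and the 50% cytotoxic concentration was calculated.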
(Tetrazolium dyes change colour on reduction, which living cells bring about.)

Data set [1] concerns Gag polyprotein processing. The data set is described as follows: Anti-p24 western blot of infected MT-4 cell lysates. Type of data set: cell-based. The conditions noted are these: MT-4 cells, 3 days of HIV-1IIIB replication, anti-p24 immunoblotting. Background: A western blot detects proteins with antibodies after separation by electrophoresis.
A further data set deals with WT CA protein (Human immunodeficiency virus type 1 group M subtype B, UniProt P12493). The data set is described as follows: In vitro CA assembly assay. Particulars: 50 μM CA-WT, NaCl-dependent assembly, OD 350 nm. It is filed as biochemical, HIV-1. The method in brief: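 Full-length WT CA (E. coli, pET11a) was dialysed into 50 mM sodium phosphate, pH 8.0, and mixed with test compound in 500 μl of that buffer. Assembly was started by adding 500 μl of the same buffer containing 4 M NaCl, pH 8.0. OD350 was read every 20 s for 30 min.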

In data set [2] the target is CAI-biotin peptide (biotinylated capsid assembly inhibitor peptide). In words: BLI.
For data set [3], the target named is GST-tagged HIV-1 capsid C-terminal domain (GST-CA CTD) (HIV-1). In words: AlphaScreen or HTRF.

Like-named read-outs stand apart in the source and are kept apart here.

As usually defined, the EC50 is the midpoint of the concentration-response curve. For the compound `Cc1ccnc(SCc2nc3ccccc3s2)n1` [BMMP], in the data set with HIV-1 (ref Urano et al., 2011), the EC50 was 20 to 50 µM.
Take `Cc1ccc(NC(=O)NCCSCc2ccc(CN(C)C)o2)cc1Cl` [CAP-1]: in the data set on HIV-1 (ref Tang et al. 2003), the EC50 was ~70 µM.
For `CO[C@H]1[C@H](OC(=O)c2ccc(C)[nH]2)[C@H](O)[C@@H](Oc2ccc3c(O)c(NC(=O)c4c[nH]c(C(=O)Nc5c(O)c6ccc(O[C@H]7OC(C)(C)[C@@H](OC)[C@H](OC(=O)c8ccc(C)[nH]8)[C@@H]7O)c(C)c6oc5=O)c4C)c(=O)oc3c2C)OC1(C)C` [Coumermycin A1], the EC50 in the data set on HIV-1 (ref Chen et al., 2016, Vozzolo et al. 2010) was 8 µM.
The inhibition is the percentage by which the read-out fell short of the control. Turning to `O=c1c2ccccc2[se]n1-c1ccccc1` [Ebselen], the EC50 with HIV-1 (ref Thenin-Houssier et al., 2016) is 3.37 µM. The inhibition at 50 µM at HIV-1 CA CTD is < 3.2%.
As to `C[C@H](CCC(=O)NCC(=O)O)[C@H]1CC[C@H]2[C@@H]3CC[C@@H]4C[C@H](O)CC[C@]4(C)[C@H]3C[C@H](O)[C@]12C` [GDC, glycodeoxycholate], the EC50 in the data set with HIV-1 (ref Lampel et al., 2015) was 3.12 µM. Moreover, the inhibition at 50 µM on HIV-1 CA CTD is < 20%.
Regarding `Cc1[nH]c2ccccc2c1CC(=O)N[C@@H](Cc1ccccc1)C(=O)N(C)c1ccccc1` [PF-3450074 (PF74)], the EC50 in the data set on HIV-1 (ref Blair et al., 2010, Shi et al., 2011) was 0.3 to 0.6 µM.
For `C[C@H](CCC(=O)NCCS(=O)(=O)O)[C@H]1CC[C@H]2[C@@H]3[C@H](O)C[C@@H]4C[C@H](O)CC[C@]4(C)[C@H]3C[C@H](O)[C@]12C` [TA, taurocholic acid], the inhibition at 50 µM on HIV-1 CA CTD is < 20%.
For orientation: CC50 means the concentration at which the toxic effect on the cells reaches its halfway point. Higher therefore signals better tolerance by the cells. Take `Cc1cc(C=C2C(=O)C=CC2=O)cc(C)c1O` [TX-1918]: the CC50 with C8166 cells worked out at 20.8 µM. In data set [1], the “effect on CA p24 production / Gag Pr55 processing” value is recorded as “significant reductions in proteolyzed CA p24 with increasing concentrations”. For the same compound, the “inhibition of CA CTD-CAI HTRF signal” value at HIV-1 CA CTD (compound at 50 μM) is recorded as > 70%. Also, the “effect on in vitro CA assembly” value at WT CA protein is recorded as “inhibited CA assembly in vitro”.
For `CC(=O)Nc1cccc(-n2c(=O)n(C3CC3)c(=O)c3c(Nc4ccc(I)cc4F)n(C)c(=O)c(C)c32)c1` [trametinib], the inhibition at 50 µM on HIV-1 CA CTD is < 3.2%.
In general, Kd refers to the free concentration of one partner at which half of the binding sites on the other are occupied at equilibrium, for simple one-to-one binding. Usually koff stands for the first-order rate constant of dissociation. A higher koff goes with fast dissociation. In data set [2], “GST-tagged HIV-1 capsid C-terminal domain (GST-CA CTD) (domain or fragment)” showed a Kd of 0.007 µM and a koff of 0.000152 s⁻¹.
As a reminder, the IC50 is the midpoint of a concentration-inhibition curve. A high value points to weaker potency in that assay. As for “untagged CAI peptide (capsid assembly inhibitor)”, the IC50 in data set [3] was 6.5 µM.
